HUVEC inhibit: inhibitors of HUVEC proliferation, primary screen, cell-based, 384-well | 1.1% of 86,000 active | viability, % at 10 µM (by protocol) | CellTiter-Glo luminescence, 72 h; hits give low values;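 active = viability at or below 30%; inactive = viability above 30%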
Jurkat viability: cytotoxicity toward Jurkat T cells, primary screen, cytotoxicity control, cell-based, Jurkat E6.1, 60K MLSMR library; AID 463, 2006; Jurkat E6.1 viability, ATP luminescence, 48 h; inhibition, % at 4 µM; 1.2% of 56,000 active;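 active = inhibition above the mean inhibition of all tested compounds plus 3 SD, cut at about 28% in these data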
Ecoli WT expand: growth inhibitors of wild-type E. coli, primary screen, strain BW25113, expanded library, OD600; 0.15% of 98,000 active; AID 710, 2007; growth inhibition, % at 100 µM; OD600 absorbance;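 active = growth inhibition above about 50% at one test dose, limit read from the data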;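 note: growth measured after 20 h incubation at 37 °C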
tolC growth inh: growth inhibitors of E. coli tolC mutant, primary screen, strain BW25113 ΔtolC::kan, 384-well | OD615 | growth inhibition, % at 10 µM (by protocol) | 2.2% of 65,000 active | AID 573, 2007;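 active = growth inhibition at or above a cutoff equal to the mean over every tested compound plus 3 SD, cut at about 60% in these data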;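 note: growth measured after 20 h incubation at 37 °C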
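Doses: one dose of 10 µM final / Material: E. coli BW25113 ΔtolC::kan, tolC deletion mutant strain / Buffer or medium: LB with kanamycin 50 µg/mL / Evaluation: percent growth inhibition / Detection: optical density read at 615 nm / Incubation: 37 °C, 20 h exposure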
H69AR growth 86K: proliferation blockers of H69AR lung cancer cells, primary screen, cell-based, human, 86K library; H69AR lung tumor viability, ATP luminescence, 72 h; hits give low values; viability, % at 10 µM; 6% of 85,000 active;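 active = viability at or below 40%; inactive = viability above 40%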;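 note: multidrug resistant small cell line overexpressing MRP-1 efflux transporter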
Lung fibro prol: antiproliferative effect on LL 47 fibroblasts – human, LL 47 cells, CellTiter-Glo luminescence, primary screen | LL 47 human lung fibroblast viability, ATP luminescence; hits give low values | viability, % at 10 µM | 1.1% of 85,000 active | AID 719, 2007;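 active = viability at or below 50% in the single dose screen; inactive = viability above 50%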;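 note: compound exposure lasted 72 h before the ATP readout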
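test system = LL 47 human lung fibroblasts | amount = 1,150 fibroblasts seeded per well | medium = 15% FBS in IMEM | times = overnight cell rest, 72 h compound treatment at 37 °C | measured by = CellTiter-Glo luminescence measuring cellular ATP | read-out = viability percentage against median untreated-cell control | benchmarks = cell-only wells, no compound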
Each line names hits and unclear results; the compound was inactive in the other large screens. The list is not random: actives were taken first. Their share in the collection is about 6.4%.

O=C(c1ccco1)N1CCN(c2ncnc3scc(-c4ccc(F)cc4)c23)CC1	H69AR growth 86K 24 (no result: Jurkat viability, Ecoli WT expand, tolC growth inh)
CCOC(=O)c1ccc(N/C=C/C(=O)c2ccco2)cc1	H69AR growth 86K 17 (no result: Jurkat viability, tolC growth inh)
CNc1c([N+](=O)[O-])cnn1-c1ccc(C)cc1	none (no result: HUVEC inhibit, Jurkat viability, tolC growth inh, H69AR growth 86K, Lung fibro prol)
O=C(O)[C@H](CO)Nc1ncnc2sc3c(c12)CCC3	none (no result: Jurkat viability, tolC growth inh)
COC(=O)c1cc2c(C)nn(-c3ccccc3)c2s1	none
Cn1c(=O)n(CCc2ccccc2)c(=O)c2c1nc1n2CCCN1CCc1ccccc1	HUVEC inhibit 3.7, tolC growth inh 76.5, Lung fibro prol 46.2
COc1ccc(Cn2nnnc2CN(Cc2cc3ccc(C)cc3[nH]c2=O)C2CCCC2)cc1	none
CCN1CCN(C(=O)c2ccc3c(=O)n(C4CCCC4)c(=S)[nH]c3c2)CC1	none
CCOC(=O)C1=c2s/c(=C\c3cccnc3)c(=O)n2C(N)=C(C(=O)OC)C1c1cccnc1 (stereo not drawn)	none (no result: Jurkat viability, tolC growth inh)
COCCn1c(=S)[nH]c2cc(C(=O)N3CCN(c4ccc(F)cc4)CC3)ccc2c1=O	H69AR growth 86K 35 (no result: Jurkat viability)
Cc1ccc2cc(CN(Cc3ccccc3)Cc3nnnn3C3CCCC3)c(=O)[nH]c2c1	tolC growth inh 73, H69AR growth 86K 5.0
CCN1CCN(C(=O)C2CCN(C(=O)c3cc4sccc4n3CC)CC2)CC1	none
COc1ccc(-c2cc(-c3cccs3)c(C#N)c(SCC(=O)NCc3ccccc3)n2)cc1	H69AR growth 86K 35 (no result: Jurkat viability, tolC growth inh)
COc1ccc(CCN2CCC(Nc3nc4ccccc4n3Cc3ccc(F)cc3)CC2)cc1	HUVEC inhibit 1.9, H69AR growth 86K 1.5, Lung fibro prol 2.1 (no result: Jurkat viability, Ecoli WT expand)
Cc1ccc(Sc2ncccc2COC(=O)Nc2ccccc2)cc1	none (no result: HUVEC inhibit, Jurkat viability, tolC growth inh, H69AR growth 86K, Lung fibro prol)
CC(C)C(=O)c1cn(CC(=O)NCc2ccco2)c2ccccc12	none (no result: Jurkat viability, Ecoli WT expand, tolC growth inh)
CCOC(=O)C1=C(N)n2c(s/c(=C/c3ccco3)c2=O)=C(C(=O)OC)C1c1ccco1 (stereo not drawn)	HUVEC inhibit 13, H69AR growth 86K 4.8
CCn1c(C(=O)N2CCC(C(=O)NCCCSC3CCCCC3)CC2)cc2sccc21	tolC growth inh 84
C=CCn1c(SCC(=O)Nc2ccc3c(c2)OCO3)nnc1-c1ccccc1	none
CCOc1ccccc1C(=O)N1CCC(n2nnc3cc(C(F)(F)F)ccc32)CC1	H69AR growth 86K 39 (no result: Jurkat viability, tolC growth inh)
C#CCOC(=O)c1ccc(-n2cncn2)nc1	none (no result: Jurkat viability, tolC growth inh)
C=CCn1c(SCC(=O)Nc2ccc3c(c2)OCO3)nnc1-c1cc(Br)ccc1O	tolC growth inh 74.5
O=c1oc2c3c4c(cc2cc1-c1nc2ccccc2[nH]1)CCCN4CCC3	H69AR growth 86K 1.5 (no result: Ecoli WT expand)
Cn1c(=O)n(Cc2ccc(F)cc2)c(=O)c2c1nc1n2CCCN1Cc1ccccc1	H69AR growth 86K 37.8
CCn1c(SCC(=O)Nc2nccs2)nnc1-c1ccc(S(=O)(=O)N2CCCCC2)cc1	none
CCOC(=O)N1CCN(C(=O)c2ccc3c(=O)n(CCc4ccccc4)c(=S)[nH]c3c2)CC1	H69AR growth 86K 10
Cc1oc2c(CN3CCCC3)c(O)ccc2c(=O)c1-c1ccc(Br)cc1	tolC growth inh 77
COc1ccccc1C(=O)Nc1cc(Cl)ccc1O	none (no result: Jurkat viability)
COc1cc(-c2nnc(SCC3(c4ccccc4)OCCO3)o2)cc(OC)c1OC	none (no result: HUVEC inhibit, Jurkat viability, tolC growth inh, H69AR growth 86K, Lung fibro prol)
CCOC(=O)N1CCN(C(=O)c2ccc3c(=O)n(CCC4=CCCCC4)c(=S)[nH]c3c2)CC1	none
C=CCn1c(-c2cccc(OC)c2)nc2nc3ccccc3nc21	H69AR growth 86K 34.1 (no result: Jurkat viability, tolC growth inh)
COc1ccc(-c2c(C)oc3c(CN4CCN(CCO)CC4)c(O)ccc3c2=O)cc1OC	none
Cc1ccc(C(=O)CSc2nn3c(=O)c(C(C)(C)C)nnc3s2)cc1	none (no result: Jurkat viability, tolC growth inh)
N#C/C(=C\c1cn[nH]c1-c1ccc(Cl)cc1)C(=O)NCc1ccccc1	none (no result: HUVEC inhibit, Jurkat viability, tolC growth inh, H69AR growth 86K, Lung fibro prol)
CCOc1ccc(-c2nc(C#N)c(NCc3ccc4c(c3)OCO4)o2)cc1	none
CCOc1ccc(NC(=NCc2ccc3c(c2)OCO3)SC2CC(=O)N(c3ccccc3)C2=O)cc1 (stereo not drawn)	H69AR growth 86K 34.7 (no result: Jurkat viability, Ecoli WT expand, tolC growth inh)
CC(C)Cn1c(=O)c2c(nc3n2CCCN3CCc2ccccc2)n(C)c1=O	H69AR growth 86K 33.6
CNC(=O)c1csc(-c2ccc(C)cc2)n1	none (no result: HUVEC inhibit, Jurkat viability, tolC growth inh, H69AR growth 86K, Lung fibro prol)
COc1ccccc1N1CCN(c2ccc(-c3ccccc3)nn2)CC1	H69AR growth 86K 19, Lung fibro prol 50 (no result: Jurkat viability)
N#CC1=C(N)n2c(s/c(=C\c3ccco3)c2=O)=C(C#N)C1c1ccco1 (stereo not drawn)	H69AR growth 86K 38
Cc1ccc2cc(CN(Cc3ccc(F)cc3)Cc3nnnn3C3CCCC3)c(=O)[nH]c2c1	tolC growth inh 66, H69AR growth 86K 36
O=C(NCCSCc1ccccc1)c1ccc(C2SCC(=O)N2Cc2ccccc2)cc1 (stereo not drawn)	none (no result: Jurkat viability, tolC growth inh)
O=C1c2ccccc2C(Nc2cccc(C(F)(F)F)c2)N1Cc1ccco1 (stereo not drawn)	tolC growth inh 93.1
CC(C)CNC(=O)c1cccc(Cn2cc(Cl)cn2)c1	none
CCOc1cc(NC(=O)c2ccco2)c(OCC)cc1NC(=O)COc1ccccc1C	H69AR growth 86K 20 (no result: Ecoli WT expand)
Cc1cc(C(=O)CSc2nnc(-c3cccnc3)n2-c2ccccc2F)c(C)n1C	H69AR growth 86K 34
C/C(=N/NC(=O)c1cccs1)c1ccc(NC(=O)COc2ccc(Cl)cc2)cc1	none (no result: HUVEC inhibit, Jurkat viability, tolC growth inh, H69AR growth 86K, Lung fibro prol)
CCCCOc1ccccc1NC(=O)CC1Nc2ccccc2NC1=O (stereo not drawn)	H69AR growth 86K 40 (no result: Ecoli WT expand)
Cc1ccc(C)c(/C(O)=C2\C(=O)C(=O)N(CCCN(C)C)C2c2cccnc2)c1 (stereo not drawn)	none (no result: HUVEC inhibit, Jurkat viability, Ecoli WT expand, H69AR growth 86K, Lung fibro prol)
CCSc1nc(-c2ccc(OC)cc2)cc(-c2ccccc2)c1C#N	none (no result: Jurkat viability, tolC growth inh)
CCOC(=O)c1cccc(NC(=O)c2cc3sccc3n2C)c1	tolC growth inh 73
CN(C)CCNc1oc(COc2ccc(-c3ccccc3)cc2)nc1C#N	H69AR growth 86K 15, Lung fibro prol 45
O=C(CSc1nc2ccccc2c(=O)[nH]1)Nc1ccc(S(=O)(=O)N2CCCC2)cc1	none
Cn1c(=O)n(CCc2ccccc2)c(=O)c2c1nc1n2CCCN1Cc1ccccc1	H69AR growth 86K 26.9
COc1ccccc1CNC(=O)CSc1nc(N)c(C#N)c(-c2cccs2)c1C#N	none (no result: Jurkat viability, tolC growth inh)
Oc1c(Cl)cc(Cl)cc1Sc1cc(Cl)cc(Cl)c1O	H69AR growth 86K 13.8 (no result: Jurkat viability, Ecoli WT expand)
Oc1c(C(c2ccco2)N2CCN(C(c3ccccc3)c3ccccc3)CC2)sc2ncnn12 (stereo not drawn)	tolC growth inh 64, H69AR growth 86K 33
